Results from PMC7485944 (Clinical and Translational Science, 2020).
Values joined by “and” are separate entries in the source; they are usually repeats but may differ in a detail not shown here. Equal values may be shown once. Read-outs that look alike come from different tables or passages of the source. Blank lines part the entries; values can stand above or below the compound they belong to.

Experiments:
OATP1B1 [1] = conditions: following a single 600 mg dose; cited from earlier work
OATP1B3 [2] = conditions: following a single 600 mg dose; cited from earlier work
OATP2B1 = conditions: cited from earlier work
[3] = assay type: in vivo, human
Summary of the method: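 Same crossover dosing (saline or 600 mg inhibitor i.v. over 30 min, then 4 mg s.c. fasting). Plasma was sampled from 5 min to 36 h post-dose and stored at −25°C. Quantification used validated LC-MS/MS (LLOQ 1.00 ng/mL; linear 1.00–2,000 ng/mL). Noncompartmental analysis: AUC0–t by linear trapezoidal rule; AUC0–∞ adds Ct/λz; CL/F = Dose/AUC0–∞. Treatment effect given as geometric mean ratios with 90% CI.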

[4] = ref Idorsia Pharmaceuticals, data on file; cited from earlier work
platelet inhibition = conditions: single s.c. doses of 8 and 16 mg, postdose; cited from earlier work
OATP1B1 [5] = conditions: in vitro; ref Idorsia Pharmaceuticals, data on file; cited from earlier work
[6] = cited from earlier work
[7] = cited from earlier work; remark: listed apart in the source
[8] = Safety and tolerability evaluation of study treatments in healthy subjects; assay type: in vivo, human; conditions: for Number of AEs reported: 14 subjects
Summary of the method: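 Randomized, double-blind, two-period crossover in healthy adults with a 7–10 day washout. Each period gave 100 mL saline or 600 mg OATP inhibitor i.v. over 30 min, with bags and lines covered. This was followed by 4 mg test compound s.c. in the thigh under fasting. Monitoring throughout covered AEs, serious AEs, physical exam, vital signs, 12-lead ECG, body weight, clinical chemistry, hematology and coagulation.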

MRP2 = conditions: in vitro; ref Idorsia Pharmaceuticals, data on file; cited from earlier work
[9] = cited from earlier work; remark: listed apart in the source
OATP1B3 [10] = conditions: in vitro; ref Idorsia Pharmaceuticals, data on file; cited from earlier work
[11] = 600 mg rifampin i.v. before 4 mg selatogrel s.c.
[12] = Treatment A: placebo + 4 mg selatogrel s.c., n = 13
[13] = Treatment B: 600 mg rifampin i.v. + 4 mg selatogrel s.c., n = 13
[14] = treatment B (rifampin) / A (placebo), n = 13

SMILES: CO[C@H]1/C=C/O[C@@]2(C)Oc3c(C)c(O)c4c(O)c(c(/C=N/N5CCN(C)CC5)c(O)c4c3C2=O)NC(=O)/C(C)=C\C=C\[C@H](C)[C@H](O)[C@@H](C)[C@@H](O)[C@@H](C)[C@H](OC(C)=O)[C@@H]1C [rifampin]
Inhibition of OATP1B1 (OATP1B1 [1]): potent inhibitor
Inhibition of OATP1B3 (OATP1B3 [2]): potent inhibitor
Inhibition of OATP2B1 (OATP2B1): not a potent inhibitor

Decrease of CL/F with rifampin [3, 11]: ~ 30%
Decrease of Vd/F with rifampin [3, 11]: ~ 30%
Increase of AUC0–t with rifampin compared with placebo [3, 11]: 44%
Increase of AUC0–∞ with rifampin compared with placebo [3, 11]: 43% and ~40%
Increase of Cmax with rifampin compared with placebo [3, 11]: 19% and ~ 20%
AUC0–t, geometric mean [3, 12]: 273.7 ng·h/mL
AUC0–∞, geometric mean [3, 12]: 279.8 ng·h/mL
CL/F, geometric mean [3, 12]: 14.3 L/h
AUC0–t, geometric mean [3, 13]: 392.6 ng·h/mL
AUC0–∞, geometric mean [3, 13]: 398.7 ng·h/mL
CL/F, geometric mean [3, 13]: 10.0 L/h
AUC0–t, geometric mean ratio B/A [3, 14]: 1.44
AUC0–∞, geometric mean ratio B/A [3, 14]: 1.43
CL/F, geometric mean ratio B/A [3, 14]: 0.70
Cmax, geometric mean ratio B/A [3, 14]: 1.19
Vd/F, geometric mean ratio B/A [3, 14]: 0.68
t 1/2, geometric mean ratio B/A [3, 14]: 0.97
SMILES: CCCCOC(=O)N1CCN(C(=O)[C@H](CP(=O)(O)O)NC(=O)c2cc(N3CC[C@H](OC)C3)nc(-c3ccccc3)n2)CC1 [selatogrel, 4‐((R)‐2‐{[6‐((S)‐3‐Methoxypyrrolidin‐1‐yl)‐2‐phenylpyrimidine‐4‐carbonyl]amino}‐ 3‐phosphonopropionyl)piperazine‐1‐carboxylic Acid Butyl Ester]
transcellular permeability [4]: 0.2 10^−6 cm/seconds
Time to reversal of pharmacodynamic effect (platelet inhibition): ≤ 24 h
Substrate of OATP1B1 (OATP1B1 [5]): substrate
Exposure dose proportionality ([6]; dose range 1–32 mg): dose‐proportional exposure
Safety and tolerability in single-ascending dose study ([6]; dose range 1–32 mg): safe and well‐tolerated
Time of absorption after s.c. administration ([6]; s.c.): 30 to 45 min
elimination half-life ([6]; s.c.): 2 to 9 h
Plasma protein binding [7]: highly bound to plasma proteins
Intensity of AEs ([8]; both treatment periods): mild
Serious adverse events or AEs leading to discontinuation ([8]; both treatment periods): No serious adverse events or AEs leading to study discontinuation
Overall safety and tolerability ([8]; selatogrel 4 mg s.c. after rifampin or matching placebo): safe and well‐tolerated
Number of AEs reported ([8]; selatogrel 4 mg s.c. with 600 mg rifampin i.v. (treatment B)): 17
Number of AEs reported ([8]; selatogrel 4 mg s.c. with placebo (treatment A)): 8
Number of AEs considered related to study treatment ([8]; treatment period A (placebo + selatogrel)): 1
Substrate of MRP2 (MRP2): substrate
Route of elimination [9]: mainly eliminated unchanged via the biliary route
Substrate of OATP1B3 (OATP1B3 [10]): substrate
